Reference: ChEMBL document CHEMBL1134414, “Synthesis, antitumor cytotoxicity, and DNA-binding of novel N-5,2-di(omega-aminoalkyl)-2,6-dihydropyrazolo[3,4,5-kl]acridine-5-carboxamides” (J Med Chem, 2001)

test system: Nucleic Acid; assay: Apparent equilibrium constant for binding to calf thymus DNA by competitive displacement fluorometric assay; format: functional; conditions: Bos taurus

SMILES | K app [M⁻¹]
O=C1c2c(O)ccc(O)c2C(=O)c2c(NCCNCCO)ccc(NCCNCCO)c21 | 3.41e+08

test system: HT-29; assay: Concentration required to inhibit cell growth by 50% in vitro against Human colon adenocarcinoma cell line; format: functional, cell-based; conditions: not given
Method in brief: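 HT29 cells seeded at 2.5×10^4 cells/mL and exposed to drug continuously for 144 h. Assays run in triplicate.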

SMILES | IC50 [nM]
CCN(CC)CCNC(=O)c1ccc2c3c(c4ccccc4nc13)NN2CCN(CC)CC | 410
COc1ccc2c(c1)-c1nn(CCN3CCCC3)c3ccc(C(=O)NCCN(C)C)c(c13)N2 | 400
CN(C)CCNC(=O)c1ccc2c3c(c4cc(N)ccc4nc13)NN2CCN(C)C | 910
CN(C)CCNC(=O)c1ccc2c3c(c4cc(O)ccc4nc13)NN2CCN1CCCCC1 | 630
CN(C)CCNC(=O)c1ccc2c3c(c4cc(O)ccc4nc13)NN2CCN1CCCC1 | 910
CN(C)CCN1Nc2c3ccccc3nc3c(C(=O)NCCNCCO)ccc1c23 | 560
CN(C)CCCN1Nc2c3ccccc3nc3c(C(=O)NCCN(C)C)ccc1c23 | 250
COc1ccc2c(c1)-c1nn(CCCN(C)C)c3ccc(C(=O)NCCN(C)C)c(c13)N2 | 490
O=C(NCCN1CCCCC1)c1ccc2c3c(c4ccccc4nc13)NN2CCN1CCCCC1 | 450
O=C(NCCNCCO)c1ccc2c3c(c4ccccc4nc13)NN2CCN1CCCC1 | 1700
CN(C)CCCN1Nc2c3cc(O)ccc3nc3c(C(=O)NCCN(C)C)ccc1c23 | 1800
CN(C)CCNC(=O)c1ccc2c3c(c4ccccc4nc13)NN2CCN1CCCC1 | 190
CN(C)CCNC(=O)c1ccc2c3c(c4cc([N+](=O)[O-])ccc4nc13)NN2CCN(C)C | 3.9
COc1ccc2c(c1)-c1nn(CCN(C)C)c3ccc(C(=O)NCCN(C)C)c(c13)N2 | 120
CN(C)CCCNC(=O)c1ccc2c3c(c4ccccc4nc13)NN2CCN(C)C | 600
CN(C)CCN1Nc2c3ccccc3nc3c(C(=O)NCCN)ccc1c23 | 300
CN(C)CCCNC(=O)c1ccc2c3c(c4ccccc4nc13)NN2CCCN(C)C | 2300
CN(C)CCNC(=O)c1ccc2c3c(c4ccccc4nc13)NN2CCN1CCCCC1 | 210
CN(C)CCNC(=O)c1ccc2c3c(c4cc([N+](=O)[O-])ccc4nc13)NN2CCN1CCCCC1 | 31
CN(C)CCNC(=O)c1ccc2c3c(c4cc(O)ccc4nc13)NN2CCN(C)C | 600
CN(C)CCNC(=O)c1ccc2c3c(c4cc([N+](=O)[O-])ccc4nc13)NN2CCN1CCCC1 | 360
O=C(NCCNCCO)c1ccc2c3c(c4ccccc4nc13)NN2CCN1CCCCC1 | 560
COc1ccc2c(c1)-c1nn(CCN3CCCCC3)c3ccc(C(=O)NCCN(C)C)c(c13)N2 | 260
CN(C)CCNC(=O)c1ccc2c3c(c4ccccc4nc13)NN2CCN(C)C | 210
CN(C)CCNC(=O)c1ccc2c3c(c4cc(N)ccc4nc13)NN2CCN1CCCCC1 | 170
